Source: article PMC2916634 (Biochemistry, 2010)
Residue numbers refer to the chain shown, from its start. Names may count otherwise. Ends that are not written are not given here. Me3 = Me3: trimethyl-lysine (trimethylated lysine)

B1: V1617A: MLL PHD3 with V1617 mutated to alanine (protein)
chain: AKGNFCPLCDKCYDDDDYESKMMQCGKCDRWVHSKCENLSDEMYEILSNLPESAAYTCVNCTERH
modifications: left off: GST, end not stated, cleaved
B2: Y1619A: MLL PHD3 with Y1619 mutated to alanine (protein)
chain: B1 chain with A54V, Y56A
modifications: left off: GST, end not stated, cleaved
B3: CYP33 RRM domain (T3-K83), wild type (domain or fragment, human, UniProt Q9UNP9 3-83, looked up)
chain: TTKRVLYVGGLAEEVDDKVLHAAFIPFGDITDIQIPLDYETEKHRGFAFVEFELAEDAAAAIDNMNESELFGRTIRVNLAK
B4: F49A (protein)
chain: B3 chain with F47A
modifications: left off: GST, end not stated, cleaved
B5: CYP33 RRM: RRM domain of CYP33 spanning residues T3−K83 (protein)
chain: B3 chain
modifications: left off: GST, end not stated, cleaved
B6: K45A (protein)
chain: B3 chain with K43A
modifications: left off: GST, end not stated, cleaved
B7: L39A (protein)
chain: B3 chain with L37A
modifications: left off: GST, end not stated, cleaved
B8: R47A (protein)
chain: B3 chain with R45A
modifications: left off: GST, end not stated, cleaved
B9: CYP33 RRM F49A mutant (domain or fragment, human, UniProt Q9UNP9 3-83, looked up)
chain: B3 chain with F47A
B10: MLL PHD3 (third PHD finger of MLL), wild type (domain or fragment, human, UniProt Q03164 1564-1628, looked up)
chain: B1 chain with A54V
B11: MLL PHD3 W1594A mutant (domain or fragment, human, UniProt Q03164 1564-1628, looked up)
chain: B1 chain with W31A, A54V
B12: MLL PHD3 Y1619A mutant (domain or fragment, human, UniProt Q03164 1564-1628, looked up)
chain: B1 chain with A54V, Y56A
B13: CYP33 RRM L39A mutant (domain or fragment, human, UniProt Q9UNP9 3-83, looked up)
chain: B3 chain with L37A
B14: Histone H3 peptide (residues 1-15) trimethylated at K4 (peptide)
peptide: ARTK(Me3)QTARKSTGGKAY
modifications: not fully specified

How the values were obtained:
CDKN1B = experiment: Q-RT-PCR of CDKN1B expression in HEK293T cells; assay type: cell-based; details: 48 h after transfection, normalized to β2M, vs empty vector
Procedure, shortened: (§1)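 HEK293T cells transfected with Lipofectamine 2000 using pCEP4 empty vector, FLAG-tagged wild-type CYP33 or PPIase-dead CYP33 (R191A/F196A). At 48 h, RNA extracted with Trizol and reverse-transcribed. qPCR run in triplicate. cDNA levels normalized to β2M by the comparative Ct method.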

HOXA9 = experiment: Q-RT-PCR of HOXA9 expression in HEK293T cells; assay type: cell-based; details: 48 h after transfection, normalized to β2M, vs empty vector
Procedure, shortened: as §1

C-MYC = experiment: Q-RT-PCR of C-MYC expression in HEK293T cells; assay type: cell-based; details: 48 h after transfection, normalized to β2M, vs empty vector
Procedure, shortened: as §1

HOXC8 = experiment: Q-RT-PCR of HOXC8 expression in HEK293T cells; assay type: cell-based; details: 48 h after transfection, normalized to β2M, vs empty vector
Procedure, shortened: as §1

CDKN1B promoter = experiment: Chromatin immunoprecipitation at CDKN1B promoter in HEK293T cells; assay type: cell-based; details: ChIP, 48 h after transfection, CYP33 overexpression vs empty vector
Procedure, shortened: (§2)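 HEK293T cells transfected with empty vector or pCEP4-CYP33 by lipofectamine, then formalin-fixed at 48 h. Chromatin immunoprecipitated with anti-histone H3, anti-H3K4me3, anti-acetyl-H3 (K9/K14) or IgG control antibodies. Recovered DNA quantified by qPCR at MLL target gene promoters. Fold occupancy normalized to input DNA.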

HOXC8 promoter = experiment: Chromatin immunoprecipitation at HOXC8 promoter in HEK293T cells; assay type: cell-based; details: ChIP, 48 h after transfection, CYP33 overexpression vs empty vector
Procedure, shortened: as §2

[1] = 15N−1H HSQC structural integrity of mutants; assay type: physicochemical; details: 15N−1H HSQC of mutant vs wild type, 30 °C, pH 6.9
MLL PHD3 V1617A mutant = MLL PHD3 V1617A mutant (human, UniProt Q03164 1564-1628, V1617A); experiment: ITC
PHD3 = details: yeast two-hybrid assay, co-immunoprecipitation, and GST pull-down; cited from earlier work
W1594A PHD3 = W1594A PHD3 (Homo sapiens, UniProt Q03164, W1594A); experiment: ITC binding to PHD3 W1594A mutant
W1594A PHD3, sequence (Q03164 1564-1628 W1594A): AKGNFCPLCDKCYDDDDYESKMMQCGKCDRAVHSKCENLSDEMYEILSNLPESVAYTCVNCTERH

[2] = target: PHD3 (MLL PHD3, wild-type) (Homo sapiens, UniProt Q03164); experiment: ITC binding of H3K4me3 peptide or CYP33 RRM; details: CYP33 RRM Ala mutant to wild-type PHD3
PHD3 (MLL PHD3, wild-type), sequence (Q03164 1564-1628): as the sequence (Q03164 1564-1628 W1594A) above, with A31W counted along it

[3] = target: B10; experiment: ITC
[4] = target: B3; experiment: ITC
[5] = target: PHD3−CYP33 RRM complex (PHD3 saturated with CYP33 RRM) (human, UniProt Q03164 1564-1628; Q9UNP9 3-83); experiment: ITC

Molecule: CYP33 mutant (R191A/F196A)
CDKN1B expression (CDKN1B): no longer downregulated
HOXA9 expression (HOXA9): no longer downregulated
C-MYC expression (C-MYC): no longer downregulated
HOXC8 expression (HOXC8): no longer downregulated

Molecule: CYP33: Human nuclear Cyclophilin33, full-length; FLAG-tagged wild-type expressed from pCEP4 plasmid in HEK293T cells
CDKN1B expression (CDKN1B): markedly downregulated
HOXA9 expression (HOXA9): markedly downregulated
C-MYC expression (C-MYC): markedly downregulated
H3K4me3 mark (CDKN1B promoter): reduced
H3 acetylation level (K9 and K14) (CDKN1B promoter): reduced
histone H3 density (CDKN1B promoter): increase
H3K4me3 mark (HOXC8 promoter): reduced
histone H3 density (HOXC8 promoter): increase
HOXC8 expression (HOXC8): markedly downregulated

Molecule: B1
effect of mutation on structure [1]: does not affect the structural stability of PHD3

Molecule: B2
effect of mutation on structure [1]: disruption of the overall fold

Molecule: B3
fold decrease in affinity against wild-type PHD3 (MLL PHD3 V1617A mutant): ~6.2 fold

Molecule: B4
effect of mutation on structure [1]: without disrupting the structure

Molecule: B5
interaction with PHD3 (PHD3): interacts
Kd (W1594A PHD3; 25 °C, pH 7.2, CYP33 RRM to W1594A PHD3): 19.6 µM
fold weaker Kd vs wild-type PHD3 (W1594A PHD3; CYP33 RRM to W1594A PHD3): ~1.3 fold

Molecule: B6
interaction with PHD3 [2]: did not abrogate the interaction

Molecule: B7
effect of mutation on structure [1]: without disrupting the structure

Molecule: B8
interaction with PHD3 [2]: did not abrogate the interaction

Molecule: B9
fold decrease in affinity against wild-type CYP33 RRM [3]: ~14 fold

Molecule: B10
Kd [4]: 14.7 µM

Molecule: B11
Kd [4]: 19.6 µM

Molecule: B12
binding result [4]: binds

Molecule: B13
fold decrease in affinity against wild-type CYP33 RRM [3]: ~4.3 fold

Molecule: B14
fold increase in Kd against PHD3 alone [5]: ~5.7 fold
stoichiometry N [3]: 1
